One molecule from ChEMBL document CHEMBL4706647, “Development and optimization of halogenated vinyl sulfones as Nrf2 activators for the treatment of Parkinson's disease” (Eur J Med Chem, 2021) can be followed below.

Usually pIC50 stands for the negative decadic logarithm of the IC50, by convention in mol/L.

The test system of data set [1] is BV-2. As to the kind of experiment: Antiinflammatory activity in mouse BV-2 cells assessed as inhibition of LPS-induced iNOS expression at 2 uM preincubated for 6 hrs followed by LPS stimulation and measured after 24 hrs by Western blot analysis. Format: functional, cell-based. The note with it: time 30.0 hrs. The essentials: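 BV-2 cells pretreated with compound, then stimulated with LPS. iNOS protein measured by Western blot with β-actin as internal control. Mean ± SEM, n = 3, three separate experiments.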

The next data set concerns Mus musculus. Description: Neuroprotective activity in MPTP-induced C57BL/6 mouse model of Parkinson's disease assessed as reduction in tyrosine hydroxylase-positive cell loss at 30 mg/kg, po pretreated for 1 day followed by MPTP challenge and subsequent compound dosing for 2 days measured 6 days post-MPTP challenge by immunohistochemistry analysis relative to control. Set-up: scale not given: the % may be the effect or the level left. The format is functional. The note with it: time 7 day. The method, boiled down:
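Male C57BL/6 mice, 10 weeks old, 23–26 g, n = 10 per group. Dosed 30 mg/kg p.o. for 3 consecutive days in 10% N-methyl-2-pyrrolidone/20% Tween-80 in water. On day 2, MPTP-HCl 20 mg/kg i.p. given four times at 2 h intervals. Coat-hanger (scored 1–5, test done twice) and vertical grid tests run 6 days after MPTP. Brains taken next day for anti-TH immunohistochemistry (1:1000, DAB).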

The target of data set [2] is T1, Nuclear factor erythroid 2-related factor 2 (Mus musculus) (UniProt Q60795).
T1 sequence (whole entry): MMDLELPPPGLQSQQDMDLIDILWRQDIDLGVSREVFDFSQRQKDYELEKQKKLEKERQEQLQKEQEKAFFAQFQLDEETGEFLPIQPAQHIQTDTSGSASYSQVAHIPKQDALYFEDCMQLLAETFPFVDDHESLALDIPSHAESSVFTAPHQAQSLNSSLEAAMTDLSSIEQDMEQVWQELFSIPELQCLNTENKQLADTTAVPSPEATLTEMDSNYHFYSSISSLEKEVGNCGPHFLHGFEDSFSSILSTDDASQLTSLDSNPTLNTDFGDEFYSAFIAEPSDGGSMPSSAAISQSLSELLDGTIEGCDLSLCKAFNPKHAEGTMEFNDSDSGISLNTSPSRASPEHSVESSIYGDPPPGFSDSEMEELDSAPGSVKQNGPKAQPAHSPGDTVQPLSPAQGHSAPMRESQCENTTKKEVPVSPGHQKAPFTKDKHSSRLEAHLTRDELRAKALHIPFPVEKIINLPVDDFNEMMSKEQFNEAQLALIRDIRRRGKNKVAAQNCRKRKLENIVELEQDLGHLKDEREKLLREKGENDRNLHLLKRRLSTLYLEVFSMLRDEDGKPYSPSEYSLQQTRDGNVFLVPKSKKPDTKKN
As to the kind of experiment: Activation of Nrf2 in mouse BV-2 cells assessed as increase in Sod1 mRNA expression after 6 hrs by RT-qPCR analysis. The format is cell-based. Particulars: filed as activator, dose 0.03-1 µM. The essentials:
(§1)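 BV-2 cells exposed to a range of concentrations for 6 h. Ho1, Gclc, Gclm and Sod1 mRNA quantified by RT-qPCR and expressed relative to vehicle-treated control. Mean ± SEM, n = 3; Student's t-test.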

For data set [3], the target named is T1, Nuclear factor erythroid 2-related factor 2 (Mus musculus). Description: Activation of Nrf2 in mouse BV-2 cells assessed as increase in SOD1 expression at 10 uM after 6 hrs by Western blot analysis relative to control. The note with it: filed as activator. Format: cell-based. The essentials:
(§2)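 BV-2 microglia grown in RPMI-1640 with 10% FBS, penicillin-streptomycin and 2 mM L-glutamine at 37 °C, 5% CO2. Cells exposed to a range of concentrations for 6 h, then HO-1, GCLC, GCLM and SOD1 protein measured by Western blot. Band intensity normalized to β-actin and given as fold of vehicle control. Mean ± SEM, n = 3, three separate experiments.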
In general terms: Immunoblotting shows a protein as a band on a membrane.

Data set [4] has the same target. As to the kind of experiment: Activation of Nrf2 in mouse BV-2 cells assessed as increase in HO1 expression after 6 hrs by Western blot analysis. The note with it: filed as activator, dose 0.02-10 µM. The format is cell-based. The essentials: as §2
In data set [5] the target is Voltage-gated inwardly rectifying potassium channel KCNH2 (Homo sapiens, UniProt Q12809). As to the kind of experiment: Inhibition of fluorescence tracer red binding to human ERG measured after 4 hrs by fluorescence polarization assay. In general terms: In fluorescence polarisation assays a small probe gives low polarisation when free and higher when bound to something large.
Sequence of Voltage-gated inwardly rectifying potassium channel KCNH2 (Q12809 whole entry): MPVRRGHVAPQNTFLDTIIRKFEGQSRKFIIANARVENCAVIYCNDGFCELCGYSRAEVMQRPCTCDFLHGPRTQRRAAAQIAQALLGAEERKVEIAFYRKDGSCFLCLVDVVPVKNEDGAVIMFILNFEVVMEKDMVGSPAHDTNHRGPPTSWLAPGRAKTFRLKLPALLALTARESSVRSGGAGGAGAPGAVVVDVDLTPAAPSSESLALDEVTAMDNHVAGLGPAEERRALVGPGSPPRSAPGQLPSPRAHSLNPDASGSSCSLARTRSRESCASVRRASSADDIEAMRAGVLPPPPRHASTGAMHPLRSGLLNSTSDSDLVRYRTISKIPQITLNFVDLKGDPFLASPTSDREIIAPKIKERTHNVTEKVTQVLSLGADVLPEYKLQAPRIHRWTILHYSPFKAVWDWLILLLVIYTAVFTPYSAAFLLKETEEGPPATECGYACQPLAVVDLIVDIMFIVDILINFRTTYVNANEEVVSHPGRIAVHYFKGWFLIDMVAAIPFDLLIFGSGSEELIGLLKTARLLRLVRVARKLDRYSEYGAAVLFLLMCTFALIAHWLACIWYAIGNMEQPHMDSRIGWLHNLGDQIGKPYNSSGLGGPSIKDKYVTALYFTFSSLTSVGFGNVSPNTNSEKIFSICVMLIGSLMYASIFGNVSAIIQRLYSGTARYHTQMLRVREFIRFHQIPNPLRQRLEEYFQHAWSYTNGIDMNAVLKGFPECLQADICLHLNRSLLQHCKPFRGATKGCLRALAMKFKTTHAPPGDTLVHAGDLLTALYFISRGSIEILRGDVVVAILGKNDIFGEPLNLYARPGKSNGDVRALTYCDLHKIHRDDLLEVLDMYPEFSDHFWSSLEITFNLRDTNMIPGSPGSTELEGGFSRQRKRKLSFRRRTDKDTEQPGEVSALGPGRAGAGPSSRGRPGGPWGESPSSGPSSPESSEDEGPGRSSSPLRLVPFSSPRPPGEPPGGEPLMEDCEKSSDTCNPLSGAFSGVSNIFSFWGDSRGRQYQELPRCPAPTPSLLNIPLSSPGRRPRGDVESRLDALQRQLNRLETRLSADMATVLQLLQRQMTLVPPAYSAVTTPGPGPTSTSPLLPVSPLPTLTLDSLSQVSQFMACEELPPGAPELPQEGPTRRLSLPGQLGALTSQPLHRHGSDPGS

Another data set addresses T2, CYP1A2 (Homo sapiens, UniProt P05177).
T2 sequence (P05177 whole entry): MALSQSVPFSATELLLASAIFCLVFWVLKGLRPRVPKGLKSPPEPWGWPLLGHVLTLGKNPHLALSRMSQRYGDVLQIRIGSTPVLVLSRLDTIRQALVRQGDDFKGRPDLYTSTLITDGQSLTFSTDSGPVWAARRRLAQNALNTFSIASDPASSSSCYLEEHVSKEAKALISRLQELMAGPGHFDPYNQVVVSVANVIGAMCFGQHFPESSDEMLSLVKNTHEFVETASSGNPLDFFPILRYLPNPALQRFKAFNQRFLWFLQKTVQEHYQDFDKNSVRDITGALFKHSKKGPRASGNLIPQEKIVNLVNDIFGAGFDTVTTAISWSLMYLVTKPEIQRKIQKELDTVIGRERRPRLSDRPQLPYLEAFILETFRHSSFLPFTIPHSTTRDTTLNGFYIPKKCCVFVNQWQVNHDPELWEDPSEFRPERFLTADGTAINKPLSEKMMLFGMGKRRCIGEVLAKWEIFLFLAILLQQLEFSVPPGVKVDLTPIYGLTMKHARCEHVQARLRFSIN
Description: Inhibition of CYP1A2 (unknown origin) assessed as residual activity. The format is ADME.

In data set [6] the target is T1, Nuclear factor erythroid 2-related factor 2 (Mus musculus). Description: Activation of Nrf2 in mouse BV-2 cells assessed as increase in nuclear Nrf2 levels after 6 hrs by Western blot analysis. Format: cell-based. Particulars: filed as activator, dose 0.02-10 µM.
For another data set, the target named is CYP3A4 (Homo sapiens, UniProt P08684). As to the kind of experiment: Inhibition of CYP3A4 (unknown origin) assessed as residual activity. The format is ADME.
Sequence of CYP3A4 (P08684 whole entry): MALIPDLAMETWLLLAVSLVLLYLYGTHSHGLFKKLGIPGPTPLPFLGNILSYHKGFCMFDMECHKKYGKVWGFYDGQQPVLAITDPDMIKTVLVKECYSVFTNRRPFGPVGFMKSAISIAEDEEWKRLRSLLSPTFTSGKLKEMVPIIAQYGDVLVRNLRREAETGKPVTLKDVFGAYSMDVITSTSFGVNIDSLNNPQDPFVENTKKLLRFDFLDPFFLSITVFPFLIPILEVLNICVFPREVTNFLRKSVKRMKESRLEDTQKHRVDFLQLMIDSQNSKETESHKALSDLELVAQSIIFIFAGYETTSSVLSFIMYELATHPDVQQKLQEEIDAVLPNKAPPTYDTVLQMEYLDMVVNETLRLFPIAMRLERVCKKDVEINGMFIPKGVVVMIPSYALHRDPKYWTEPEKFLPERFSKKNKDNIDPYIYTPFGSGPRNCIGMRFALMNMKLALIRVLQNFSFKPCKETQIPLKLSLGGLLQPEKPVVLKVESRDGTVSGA
Data set [7] deals with BV-2. Description: Antiinflammatory activity in mouse BV-2 cells assessed as inhibition of LPS-induced TNFalpha production preincubated for 6 hrs followed by LPS stimulation and measured after 24 hrs by ELISA. The format is functional, cell-based. The note with it: dose 0.02-2 µM, time 30.0 hrs. The method, boiled down:
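BV-2 cells seeded in 12-well plates and pretreated 6 h with compound at […]. LPS then added for 24 h. TNF-α and IL-6 released into the medium quantified by ELISA. Mean ± SEM, n = 3, three separate experiments.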
For orientation: ELISA stands for enzyme-linked immunosorbent assay.

Data set [8] deals with BV-2. As to the kind of experiment: Inhibition of nitric oxide production in LPS-stimulated mouse BV-2 cells harboring Nrf2 siRNA at 100 nM cotreated with LPS for 24 hrs by griess assay.
Data set [9] addresses T1, Nuclear factor erythroid 2-related factor 2 (Mus musculus). Description: Activation of Nrf2 in mouse BV-2 cells assessed as increase in GCLM expression after 6 hrs by Western blot analysis. The format is cell-based. Particulars: filed as activator, dose 0.02-10 µM. The essentials: as §2
Data set [10] has the same target. As to the kind of experiment: Activation of Nrf2 in mouse BV-2 cells assessed as increase in Gclc mRNA expression after 6 hrs by RT-qPCR analysis. The note with it: filed as activator, dose 0.03-1 µM. The format is cell-based. The method, boiled down:
as §1

Data set [11] shares this target. As to the kind of experiment: Activation of Nrf2 in mouse BV-2 cells assessed as increase in nuclear Nrf2 levels at 0.5 uM after 6 hrs by Western blot analysis relative to control. The format is cell-based. The note with it: filed as activator.
The target is the same in data set [12]. Description: Activation of Nrf2 in mouse BV-2 cells assessed as increase in Gclc mRNA expression at 1 uM after 6 hrs by RT-qPCR analysis relative to control. Format: cell-based. The note with it: filed as activator. The essentials: as §1
Data set [13] can be described thus: Stability in human plasma assessed as parent compound remaining after 30 mins by LC-MS/MS analysis. Format: ADME, cell-free. Particulars: read-out: Stabilty.

pIC50: −log10 of the molar value. The source made the active and inactive calls. The rule behind the calls is not given here.

Turning to `O=S(=O)(/C=C/c1ncccc1Cl)c1ccccc1Cl`, the inhibition entry in the data set with BV-2 [1] was “Active”. The activity in the data set with Mus musculus was determined as 65%; on CYP1A2 it was 88.4%; on CYP3A4 it was 91.2%. For the same molecule, the Activity result in [2], in data set [4], in data set [6], in [9] and in data set [10] was “Dose-dependent effect” each time. Further, the fold change (FC) in [3] was found to be 6.6; in [11], 11; in data set [12], 2.6. The pIC50 in data set [5] was 3.96. Moreover, in the data set with BV-2 [7], the inhibition result is “Dose-dependent effect”. Further, the inhibition entry in the data set on BV-2 [8] is “inactive”. Further, the remaining at 0.5 h in data set [13] stood at 97%.
